KCNQ1 inh: inhibitors of human KCNQ1 channel, primary screen, cell-based, thallium flux, high-throughput. CHO-K1 KCNQ1, FluxOR thallium flux fluorescence; stronger effect = higher value. B-score at 10 µM. actives 1.3% (n = 310,000). AID 2642, 2010;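 active = compounds whose thallium flux B-score, printed positive for inhibition, exceeds three library SD while starting fluorescence stays within three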;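 also: channel opened by potassium depolarization with thallium stimulus after 20 min compound exposure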
KCNQ1 act: potentiators or activators of KCNQ1 channel, primary screen, cell-based, thallium flux, high-throughput. AID 2648, 2010. actives 0.35% (n = 310,000). CHO-K1 KCNQ1, thallium flux FluxOR fluorescence; stronger effect = higher value. Potassium voltage-gated channel subfamily KQT member 1 (Homo sapiens), P51787. B-score at 10 µM;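 active = fluorescence ratio B-score, a plate-corrected score, at least three library SD, with initial intensity B-score within 5 SD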
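assay system = KCNQ1-transfected CHO-K1 cells | medium = assay buffer with matched DMSO | probe or stimulus = depolarizing K+/Tl+ stimulus, K2SO4 and Tl2SO4 each 12.5 mM in 5x stock | dosing = single dose | incubation = dye 90 min, compound 20 min, room temperature | detection = kinetic FluxOR fluorescence, 10 s baseline plus 110 s post-stimulus | evaluation = ratio B score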
KCNK3 block: human KCNK3 channel inhibitors, primary screen, CHO cells, FluxOR thallium flux, B-score. actives 0.84% (n = 340,000). B-score at 10 µM. Potassium channel subfamily K member 3 (Homo sapiens), O14649. FluxOR fluorescence; stronger effect = lower value;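 active = B-score under library mean minus 4 SD, starting fluorescence ratio at most library mean plus 5 SD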;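 also: more negative B-score means stronger inhibition of thallium flux through KCNK3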
Target sequence (O14649 whole entry, looked up): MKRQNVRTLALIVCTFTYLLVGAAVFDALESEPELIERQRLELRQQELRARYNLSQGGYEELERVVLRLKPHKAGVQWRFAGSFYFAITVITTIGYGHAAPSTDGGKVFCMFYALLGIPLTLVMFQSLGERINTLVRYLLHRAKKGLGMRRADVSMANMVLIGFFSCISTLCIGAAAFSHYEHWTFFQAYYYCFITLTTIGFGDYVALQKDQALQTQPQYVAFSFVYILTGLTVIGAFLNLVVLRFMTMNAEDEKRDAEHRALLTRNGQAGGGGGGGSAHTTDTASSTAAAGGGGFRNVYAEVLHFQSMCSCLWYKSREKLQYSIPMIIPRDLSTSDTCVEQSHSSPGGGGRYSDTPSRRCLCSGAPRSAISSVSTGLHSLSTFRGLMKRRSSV
hERG protect: hERG rescue from dofetilide block, primary screen, cell-based, CHO-hERG, FluxOR thallium flux, dofetilide IC70. Voltage-gated inwardly rectifying potassium channel KCNH2 (Homo sapiens), Q12809. actives 0.51% (n = 310,000). dofetilide IC70 present. activation (rescue from dofetilide block), less the hit threshold, % at 10 µM;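 active = activation above the mean of controls blocked by dofetilide plus 5 SD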;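 also: thallium influx through hERG after potassium depolarization seen as dye fluorescence rise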
KCNK9 block: KCNK9 potassium channel inhibitors, primary screen, HEK293 cells, thallium flux. Potassium channel subfamily K member 9 (Homo sapiens), Q9NPC2. FluxOR thallium flux fluorescence; stronger effect = lower value. B-score at 10 µM. actives 1.2% (n = 310,000);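 active = ratio B-score over 3 SD below the library mean, with starting fluorescence within 5 SD of its mean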;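 also: negative B-score means less thallium flux so channel inhibition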
KCNK3 confirm: retest of human KCNK3 channel inhibitors, confirmation, CHO cells, FluxOR thallium flux, triplicate. shares compounds with KCNK3 block. FluxOR fluorescence; 0% buffer, 100% carvedilol maximal block. ratio percent of control, % at 10 µM. actives 99% (n = 2,400);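 active = ratio percent of control, averaged over triplicates, above buffer control mean plus 5 SD, cut at about 64% in these data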;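 also: ratio is the fluorescence rise from min to max over baseline after thallium stimulus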
KCNK3 noninduced: thallium flux inhibition in non-induced cells, primary screen, counter-screen for KCNK3 inhibitor project, cell-based, non-induced KCNK3 line, FluxOR thallium, triplicate; shares compounds with KCNK3 block; non-induced KCNK3 parental cells; stronger effect = lower value; thallium flux ratio (lower = more inhibition) at 10 µM; actives 40% (n = 2,400);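 active = thallium flux ratio, averaged over three wells, more than 5 SD below the buffer control mean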;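 also: host cells are CHO cells without KCNK3 induction; ratio is peak minus trough fluorescence over baseline then normalized to buffer controls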
Starred values were filed as active, the others as inactive; i = inactive; / = not tested or not shown. Only some compounds are listed: those with a hit (about 3.1% of all), similar ones and a draw of the others.

SMILES | KCNQ1 inh | KCNQ1 act | KCNK3 block | hERG protect | KCNK9 block | KCNK3 confirm | KCNK3 noninduced
CCOC(=O)Nc1ccc2c(c1)N(C(=O)CN)c1ccccc1CC2 | i | i | i | -6 | i | / | /
CCOC(=O)c1c(NC(=O)Cn2c(C)nc3ccccc32)sc2c1CCC2 | i | i | -9.4* | -17 | i | 102* | i
Cc1cc(NC(=O)COC(=O)CCS(=O)(=O)c2cc(Cl)ccc2Cl)no1 | i | i | i | -5 | i | / | /
Cc1cccc(N=c2oc3cc(O)ccc3cc2C(N)=O)c1 | i | i | -8.8* | -14 | i | 113* | i
CC(O)CNCCNCc1c(OCc2ccccc2)ccc2ccccc12 (centres undefined) | i | i | i | -14 | i | / | /
COc1cccc2cc(C(=O)NC3CC4CCC3C4)oc12 (centres undefined) | i | i | i | -1 | i | / | /
C=CCn1c(CCCNC(=O)C(C)(C)C)nc2ccccc21 | i | i | i | -8 | i | / | /
CCc1ccc(CCC(=O)Nc2ccc(Cl)cc2)o1 | i | i | i | -2 | i | / | /
CN(CC(=O)Nc1cccc(F)c1)C(=O)c1ccccc1Sc1ccccc1C#N | / | / | i | / | / | / | /
COCCOC(=O)c1c(C)oc2ccc(OC(=O)c3c(OC)cccc3OC)cc12 | i | i | -10* | -3 | i | 104* | i
Cc1noc(C)c1S(=O)(=O)Nc1ccc(C(=O)N2CCc3ccccc3C2)cc1 | i | i | -9.1* | -6 | i | 60* | i
CC(C)(C)N(Cc1ccccc1)C(=O)COC(=O)C1CCN(c2ccc(C(F)(F)F)cn2)CC1 | / | / | i | / | / | / | /
CC(Oc1ccccc1)c1ccnn1S(=O)(=O)c1ccccc1 (centres undefined) | i | i | i | -5 | i | / | /
CCOC(=O)C(=N/O)/C(C)=N/NC(=O)C(=O)Nc1ccc(Cl)cc1 | 9* | i | -11* | -31 | i | 120* | i
CCCCCn1c2c(c(=N)c3ccccc31)CCC2 | i | i | i | -25 | i | / | /
CNC(=S)N1CCn2cccc2C1c1cc(OC)c(OC)c(OC)c1 (centres undefined) | i | i | i | -10 | i | / | /
CCc1c(C)nc2cc(-c3ccc(OC)c(OC)c3)nn2c1N1CCCC1 | i | i | -9.6* | -2 | i | 109* | i
O=C1NC(=Nc2ccccc2)S/C1=C/c1cccnc1 | i | i | -11* | -8 | i | 90* | i
CC(C)OC(=O)c1ccc(NC(=O)c2ccco2)cc1 | i | i | -9.8* | -10 | i | 91* | i
C=CCn1c(SC(C)C(=O)c2c(N)n(C)c(=O)n(C)c2=O)nnc1-c1ccoc1C (centres undefined) | / | / | i | / | / | / | /
O=C(c1ccc(F)cc1)N1CCC(C(=O)N2CCN(c3ncccn3)CC2)CC1 | / | / | i | / | / | / | /
CCOC(=O)Cn1c(CN2CCN(C(c3ccccc3)c3ccccc3)CC2)nc2c1c(=O)n(C)c(=O)n2C | i | i | -8.8* | -15 | i | 102* | i

From PubChem BioAssay
